Compound activity as filed in PubChem BioAssay.
Rows were chosen to be rich in hits. Some 2% of all compounds tested hit in one or more screens of this group.
M5 PAM – CHRM5 positive allosteric modulation | P08912 | CHO-K1 hM5, Fluo-8 calcium, ACh EC20 PAM; 0% = ACh EC20, 100% = ACh EC100 | activation, % at 3 µM | 0.3% of 360,000 active;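 active = activation above the run cutoff, the mean activation of all test compounds plus 3 SD, cut at about 18% in these data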
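System: CHO-K1 hM5 cells. Reagent: acetylcholine, EC20 level. Compound dosing: single dose, 3 µM nominal final test concentration. Timing: Post-acetylcholine fluorescence recording 140 s. Detection: Fluo-8 calcium fluorescence. Read-out: % activation, ACh-normalized. Benchmarks: ACh EC20 and EC100 wells. Repeats: singlicate, one well per test compound.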
M1 ag – agonists of human M1 muscarinic receptor. P11229. activation, % at 3 µM. 0.33% of 360,000 active. CHO-K1 hM1, Fluo-8 calcium fluorescence, agonist mode; 0% DMSO, 100% acetylcholine EC100;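 active = activation above the run's mean compound activation plus 3 SD, cut at about 16% in these data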;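 note: peak over basal fluorescence ratio within a 140 s kinetic read after compound addition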
Target sequence (P11229 whole entry, looked up): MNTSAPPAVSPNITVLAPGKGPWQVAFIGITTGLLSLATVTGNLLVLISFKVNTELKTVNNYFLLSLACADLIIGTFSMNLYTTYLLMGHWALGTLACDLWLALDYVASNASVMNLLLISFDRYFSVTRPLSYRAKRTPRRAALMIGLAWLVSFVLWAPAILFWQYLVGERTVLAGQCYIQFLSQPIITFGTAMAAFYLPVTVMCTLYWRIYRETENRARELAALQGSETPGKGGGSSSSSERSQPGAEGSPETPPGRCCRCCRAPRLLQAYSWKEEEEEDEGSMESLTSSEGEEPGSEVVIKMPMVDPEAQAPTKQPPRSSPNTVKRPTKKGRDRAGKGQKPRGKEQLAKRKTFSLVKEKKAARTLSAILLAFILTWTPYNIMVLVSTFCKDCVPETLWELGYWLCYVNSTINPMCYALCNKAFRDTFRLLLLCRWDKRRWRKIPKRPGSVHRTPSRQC
CHRM1 antagonist – human CHRM1 antagonism | inhibition, % at 3 µM | P11229 | 1.3% of 360,000 active | CHO-K1 hM1, Fluo-8 calcium fluorescence, ACh EC80 antagonist | AID 588852;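 active = percent inhibition above its own plate's cutoff, namely the mean of that plate's compound wells plus 3 SD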;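 note: peak over basal fluorescence ratio during 140 s after agonist addition; 0% = ACh EC80 plus DMSO and 100% = DMSO alone without agonist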
CHRM1 PAM – positive allosteric modulators of human M1 muscarinic receptor; activation, % at 3 µM; CHO-K1 hM1, Fluo-8 calcium fluorescence, ACh EC20; 0% = ACh EC20, 100% = maximal ACh; P11229; 0.088% of 360,000 active; in the data active = activation above about 19%, passing the limit was not always enough
CHRM5 agonist – agonists of human muscarinic M5 receptor (CHRM5); 0.19% of 360,000 active; CHO-K1 hM5 cells, Fluo-8 calcium fluorescence; 0% DMSO wells, 100% maximal acetylcholine response; activation, % at 3 µM;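 active = activation above the run's mean over test compounds plus 3 SD, cut at about 23% in these data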;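 note: signal is peak over basal fluorescence ratio across the kinetic read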
CHRM5 antagonist – antagonists of human muscarinic M5 receptor (CHRM5). 0.59% of 360,000 active. CHO-hM5 cells, Fluo-8 calcium fluorescence, ACh EC80. AID 624040. inhibition, % at 3 µM;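 active = inhibition above a per-plate cutoff, the mean of that plate's test compounds plus 3 SD, cut at about 27% in these data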;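 note: 0% = acetylcholine EC80 with DMSO and 100% = DMSO without agonist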
Starred values were filed as active, the others as inactive; · = no result given.

SMILES | M5 PAM | M1 ag | CHRM1 antagonist | CHRM1 PAM | CHRM5 agonist | CHRM5 antagonist
CN(C)c1ccc(C(=O)Nc2cccc(S(=O)(=O)N3CCCC3)c2)cc1 | -6.8 | -7.0 | 46.4* | -24.8 | -7.1 | 5.0
C[N+]1(CCOC(=O)C2(c3ccccc3)CCCC2)CCCCC1 | -17.3 | -5.6 | 99.7* | -23.1 | -7.8 | 97.9*
O=C1C(Cl)=C(NC2CCCCC2)C(=O)N1Cc1ccccc1 | 3.8 | -10.3 | -6.7 | 12.7 | 0.2 | 3.1
COc1cc(/C=N/NC(=O)CNC(=O)c2ccco2)ccc1O | -10.6 | -3.3 | -2.9 | -6.9 | -4.5 | 27.0*
O=Cc1ccc(N2Cc3ccccc3C2)cc1 | 1.8 | -3.4 | -12.4 | 3.9 | -2.3 | 2.2
Cc1ccc(S(=O)(=O)N2CCC(N3CCN(C)CC3)CC2)cc1Cl | -13.0 | -13.7 | 41.6* | -20.8 | -8.1 | 24.6
Cc1ccc2c(C)c(C(=O)N(Cc3cccs3)C3CCS(=O)(=O)C3)oc2c1 (centres undefined) | 8.1 | 15.8 | 2.0 | 23.7* | -7.3 | 2.0
CCC1OC(C)Cc2[nH][nH]c(=O)c21 (centres undefined) | -7.5 | · | · | · | 0.2 | 10.2
C[N+]1(C)CCC(=C2c3ccccc3CC(=O)c3sccc32)CC1 | -17.4 | -6.0 | 94.6* | -26.3 | -7.5 | 77.3*
Cc1ccc(NC(=O)C[n+]2ccn(C3=C([O-])c4ccccc4C3=O)c2)cc1 | -17.2 | -6.9 | 12.4 | -11.1 | -2.3 | 29.4*
CC(=O)NN1C(=O)/C(=C/c2ccc(Br)o2)SC1=S | 5.5 | -2.5 | -3.2 | 21.1* | -0.9 | 13.1
O=C(NC1CCCC1)c1noc2c1CCCCC2 | -8.1 | -3.6 | 37.5* | -19.4 | -5.9 | 1.6
CN(C)CCCOc1ccc(Cl)cc1Br | -8.1 | -8.4 | 3.1 | -5.0 | -9.2 | 8.6
C[C@H]1CN([C@@H](C)CO)C(=O)CCCn2nncc2CO[C@H]1CN(C)C(=O)NC1CCCCC1 | -0.1 | -2.2 | -4.5 | 0.7 | 1.8 | 2.8
CCCCn1c(O)c2n(c1=O)Cc1ccccc1N=C2c1ccc(C)cc1 | 2.1 | -4.7 | -14.4 | -3.4 | 1.1 | 1.9
N#Cc1c(F)cccc1N1CCN(Cc2ccc3c(c2)OCO3)CC1 | -4.8 | -12.0 | 66.1* | -35.5 | -5.2 | 20.1
CCc1nc2c(OCCOc3ccc(F)cc3)cccn2c1N(C)C(=O)c1ccco1 | -3.9 | -8.6 | 5.8 | -2.1 | -1.5 | 0.6
COc1ccc(NC(=O)N(C)C[C@H]2Oc3c(NC(=O)Nc4ccc5c(c4)OCO5)cccc3C(=O)N([C@H](C)CO)C[C@@H]2C)cc1 | -27.7 | -2.0 | 21.7 | -10.3 | -4.1 | 10.8
Cc1ccc(OCCn2cnc3cc([N+](=O)[O-])ccc3c2=O)cc1 | -10.0 | -3.8 | 6.5 | -9.7 | 1.9 | 5.2
CCc1c(-c2ccc(Br)cc2)ncn1Cc1cccc(-c2ccccc2)c1 | -19.9 | · | · | · | -5.9 | 72.2*
CC(O)CN1C(=O)C(CC(=O)Nc2ccc(Cl)cc2)SC1=Nc1ccccc1 (centres undefined) | -5.9 | -3.8 | -18.2 | -1.8 | -1.9 | 9.9
N#CCCN(Cc1ccccc1)C(CCc1ccccc1)C(=O)NC1CCCCC1 (centres undefined) | -15.8 | -5.4 | 20.2 | -17.7 | -4.2 | -2.1
O=C(C(=O)N1CCC(Cc2ccccc2)CC1)c1ccccc1Br | -13.0 | · | · | · | -0.1 | 14.1
CN(C)CCC1c2ccc(Cl)cc2CCc2cccnc21 (centres undefined) (tested in a mixture with another compound) | -16.4 | -10.9 | 48.9* | -28.0 | -0.9 | 17.4
Cc1c(NC(=O)Nc2cccc(Cl)c2)c(=O)n(-c2ccccc2)n1C | -4.9 | -6.1 | 6.7 | -3.8 | -4.1 | 13.6
SMILES | M5 PAM | M1 ag | CHRM1 antagonist | CHRM1 PAM | CHRM5 agonist | CHRM5 antagonist
COc1ccc(C(=O)Nc2ccccc2C(=O)N2CCOCC2)cc1OC | 2.2 | -1.3 | -14.2 | 12.9 | 0.9 | 6.1
CN(C(=O)CSc1nc2ccccc2c(=O)n1-c1ccc(F)cc1)C1CCS(=O)(=O)C1 (centres undefined) | 3.0 | -0.8 | -5.5 | 3.9 | -0.5 | 1.7
Cc1ccc(C)c(OCCC(=O)OCC(=O)NCCNC(=O)COC(=O)CCOc2cc(C)ccc2C)c1 | -31.4 | 3.0 | 47.2* | -17.7 | 7.7 | 34.5*
Cc1ccc(C(=O)NNC(=S)NC(=O)c2ccccc2)cc1 | -30.3 | 52.3* | 52.3* | -26.9 | 66.5* | 30.2*
O=C(O)CNc1nc(NCc2ccc(Cl)cc2)ccc1[N+](=O)[O-] | 0.3 | -1.3 | -19.2 | 10.4 | 1.2 | -2.7
O=C1CC(=C(c2ccccc2)c2ccccc2)C(=O)N1CCCN1CCN(c2cccc(Cl)c2)CC1 | -22.2 | -4.9 | 38.5* | -20.4 | -8.2 | 3.0
Clc1ccc(SCCOCCN2CCOCC2)cc1 | -2.0 | -8.5 | 23.3 | -9.9 | -7.8 | 21.4
Cc1ccc2c(c1)CCCN2CC(=O)Nc1cccc(S(=O)(=O)N2CCCC2)c1 | -7.8 | -8.1 | 32.4* | -17.2 | -0.2 | 4.5
c1ccc(NCCC2OCC3(CO2)COC(CCNc2ccccc2)OC3)cc1 (centres undefined) | -8.2 | -1.9 | 5.0 | -3.1 | -1.2 | 28.8*
OCc1ccccc1-c1ccc2nccn2c1 | -1.5 | -3.8 | -18.8 | 10.4 | -0.5 | -1.9
CC1(C(=O)NS(=O)(=O)c2cccc(F)c2)CCN1C(=O)CCC1CCCC1 (centres undefined) | -2.7 | -0.4 | -13.8 | 6.0 | 0.7 | 3.9
OCCC1CN(Cc2cnc(-c3ccc(Cl)cc3)nc2)CCN1C1CCCCC1 (centres undefined) | -13.9 | -6.3 | 18.2 | -14.0 | -9.3 | 29.9*
CC(C)(C)N(Cc1ccccc1)C(=O)COC(=O)C1CCCCC1 | 4.6 | -6.0 | -8.5 | -0.4 | -1.8 | 16.1
CC(OC(=O)c1ccc([N+](=O)[O-])s1)C(=O)NC1CCCCC1C (centres undefined) | -5.4 | -1.1 | -10.6 | 9.3 | 2.0 | 1.0
Cc1cc2oc(C(=O)NCc3ccccc3)cc(=O)c2cc1C | -21.9 | -7.0 | 81.1* | -30.7 | -8.5 | 96.8*
O=C1C(=O)N(C/C=C/c2ccccc2)c2ccccc21 | -3.2 | 24.1* | -16.5 | 16.8 | 13.4 | 0.5
COc1cccc(CNC(=O)C(C)n2ccc3cc(S(=O)(=O)N4CCCCCC4)ccc32)c1 (centres undefined) | -3.1 | -3.0 | -0.9 | -1.3 | -0.7 | 4.3
O=C(c1coc2ccccc2c1=O)N1CCN(c2cccc(C(F)(F)F)c2)CC1 | -4.5 | -10.6 | 53.9* | -34.0 | -1.1 | 1.1
CCCc1cc2c(cc1N(C)S(=O)(=O)c1ccccc1)OCO2 | -12.2 | -6.0 | 6.9 | -5.9 | -3.4 | 28.0*
